Compound activity: PubChem, several laboratories
Most compounds without a hit are left out; they make up all but 5.2% or so of the library.
HCV NS3 hel inh = HCV NS3 helicase inhibition | inhibition, % at 10.9 µM | NS3 helicase DNA unwinding, Cy5 molecular beacon fluorescence | hit rate 0.56% among 290,000;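 active = inhibition above the mean of all tested compounds plus 3 SD, set per campaign, cut at about 35% in these data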;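 note: 0% = DMSO wells and 100% = thioflavine S control wells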
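Assay system: hepatitis C virus NS3 helicase domain fragment enzyme. Also added: annealed dual-labelled DNA beacon duplex, ATP-started. Timing: 1 h reaction at 25 °C, ATP-initiated. Technique: Cy5 fluorescence at 0 and 60 min, beacon hairpin quenching. Evaluation: % inhibition of unwinding. Replication: one well per compound.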
ZTA DNA inh = blocks Epstein-Barr virus ZTA, an EBNA-1 counter-screen. P03206. ZTA-DNA binding, fluorescence polarization. inhibition, % at 11 µM. hit rate 0.15% among 320,000. AID 2234; in the data active = inhibition above about 33%
Target sequence (P03206 whole entry, looked up): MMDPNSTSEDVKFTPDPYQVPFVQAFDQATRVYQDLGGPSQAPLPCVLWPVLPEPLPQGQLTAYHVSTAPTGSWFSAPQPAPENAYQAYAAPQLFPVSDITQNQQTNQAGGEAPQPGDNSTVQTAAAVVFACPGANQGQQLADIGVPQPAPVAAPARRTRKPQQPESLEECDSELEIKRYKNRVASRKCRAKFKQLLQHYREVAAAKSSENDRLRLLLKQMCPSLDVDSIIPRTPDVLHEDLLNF
PfM18AAP inh = PfM18AAP enzyme inhibition; inhibition, % at 7.35 µM; hit rate 1.2% among 290,000; recombinant PfM18AAP, H-Glu-NHMec fluorogenic cleavage; AID 1822;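 active = inhibition above the campaign mean inhibition over all tested compounds plus 3 SD, cut at about 28% in these data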;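 note: 0% = plate median of test compound wells and 100% = 2 mM ZnCl2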
EBNA-1 inh = blocks EBNA-1 binding to DNA; EBNA-1 DNA binding, fluorescence polarization; inhibition, % at 14.8 µM; hit rate 0.34% among 300,000; AID 1950; in the data active = inhibition above about 28%
ALR H2O2 inh = inhibitors of human sulfhydryl oxidase ALR. P55789. purified ALR, DTT oxidation, H2O2 HRP-luminol luminescence. inhibition, % (no concentration beside the values). hit rate 3.8% among 290,000. AID 485317;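 active = mean replicate inhibition above about 79%, with every replicate also reaching it, limit read from the data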
Target sequence (P55789 whole entry, looked up): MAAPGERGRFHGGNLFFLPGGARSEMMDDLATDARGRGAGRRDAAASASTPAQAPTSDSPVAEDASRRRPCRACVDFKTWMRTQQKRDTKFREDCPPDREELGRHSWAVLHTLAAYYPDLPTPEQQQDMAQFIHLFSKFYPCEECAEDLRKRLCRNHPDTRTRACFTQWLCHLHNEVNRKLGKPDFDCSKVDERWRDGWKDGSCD
HCV core dimer = HCV core protein dimerization inhibition. inhibition, % at 5 µM. TR-FRET GST/Flag-core106 dimerization, 1536-well. hit rate 0.33% among 300,000. AID 1899;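 active = inhibition above the mean of all tested compounds plus 3 SD, set per screening campaign, cut at about 45% in these data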
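Assay system: Tagged HCV core106 pair (GST and Flag) | Buffer or medium: KF-containing HEPES buffer, pH 7.45, DTT, CHAPS, BSA | Also added: Eu donor and XL665 acceptor anti-tag antibodies | Dosing: One concentration, 5 µM, in 0.5% DMSO | Timing: 4 h at 22.5 °C | Technique: TR-FRET 671 and 617 nm emission | Repeats: Singlicate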
NS3 hel confirm = confirmation of Hepatitis C virus NS3 helicase inhibitors | AID 1943 | shares compounds with HCV NS3 hel inh | NS3 helicase DNA unwinding, Cy5 molecular beacon fluorescence | inhibition, % at 10.9 µM | hit rate 31% among 1,600;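 active = inhibition above the mean of all tested compounds plus 3 SD, cutoff set per campaign, cut at about 36% in these data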
FID counter trip = counter-screen for HCV NS3 helicase inhibitors: DNA intercalator displacement; DNA fluorescent intercalator displacement, fluorescence; shares compounds with HCV NS3 hel inh; inhibition, % at 7.9 µM; AID 1945; hit rate 4% among 1,600; in the data active = inhibition above about 37%;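 note: 0% = vehicle and 100% = reference compound; higher means more displacement of ethidium bromide from the DNA hairpin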
DNA FID DR = displaces fluorescent intercalator from DNA, HCV helicase counter-screen | shares compounds with HCV NS3 hel inh | fluorescent intercalator displacement from DNA, fluorescence | IC50, µM | 120 tested, under 10 active; call rule not given here
An asterisk follows results filed as active; . = no result given.

SMILES | HCV NS3 hel inh | ZTA DNA inh | PfM18AAP inh | EBNA-1 inh | ALR H2O2 inh | HCV core dimer | NS3 hel confirm | FID counter trip | others
O=C(O)CN1C(=O)/C(=C/c2cccc(Cl)c2)Oc2ccccc21 | 54.5* | 2.0 | 9.0 | 6.3 | 80.5* | -7.3 | 59.0* | -13.6
COc1ccccc1OCCCOc1cccc(/C=C2\SC(=O)NC2=O)c1 | 44.2* | 4.8 | -11.7 | 5.2 | -2.5 | 11.5 | 68.1* | -9.1 | DNA FID DR=>79.4
COc1cccc(N2CC(O)=C(c3nc4ccccc4s3)C2=N)c1 | -6.4 | -11.6 | 4.0 | 4.3 | 49.3 | -4.8 | . | .
O=C(Nc1nc(-c2ccccc2)cs1)c1cccs1 | -3.5 | 8.5 | 5.6 | 12.1 | 1.6 | 9.8 | . | .
O=C1C2C3C=CC(C4CC34)C2C(=O)N1c1cccc2ccccc12 (centres undefined) | -11.7 | 1.5 | 1.5 | -8.4 | -23.2 | 4.6 | . | .
O=C(Cc1ccc(Br)cc1)N1CCN(C(=O)c2ccco2)CC1 | 37.9* | 5.5 | -12.6 | -2.9 | 0.6 | 5.8 | -3.9 | -2.9
Cn1cnc(C(=O)NCc2ccccc2)c1C(=O)NCc1ccccc1 | . | . | . | . | -9.5 | . | . | .
O=C(N/N=C\C=C\c1ccc([N+](=O)[O-])o1)c1cccs1 | 53.7* | . | 14.7 | . | -22.2 | . | 2.0 | 12.4
COc1cc(/C=C2/C(=O)NN(c3ccc(C)c(Cl)c3)C2=O)cc([N+](=O)[O-])c1O | 37.3* | . | 9.6 | . | 98.9* | . | 68.3* | -2.3
O=C(CNC(=O)c1ccc(Cl)c([N+](=O)[O-])c1)OCN1C(=O)c2ccccc2C1=O | . | 9.0 | . | 4.5 | 3.8 | 1.6 | . | .
O=C1NN(c2ccccc2)C(=O)/C1=C/c1ccc(Sc2cccc3ccccc23)o1 | 53.5* | 8.0 | -5.8 | 8.2 | 0.3 | 10.1 | 75.1* | 17.0 | DNA FID DR=>79.4
O=c1[nH][nH]c2c(N=Cc3ccccc3O)ccc(F)c12 | 52.7* | . | 18.0 | . | . | . | 17.8 | 23.5
COc1cccc(C(=O)Nc2nnc(S(=O)(=O)Nc3cccc(C)c3)s2)c1 | 45.7* | 13.8 | 10.2 | 0.1 | 73.5 | -5.4 | 19.0 | 11.5
O=C(NNC(=O)C1CC(c2cccs2)=NO1)Nc1ccccc1 (centres undefined) | 5.9 | -1.0 | -11.2 | -2.9 | 10.0 | 2.2 | . | .
O=C(NC(=S)Nc1cc(C(F)(F)F)ccc1Cl)c1ccccc1 | 0.7 | 18.7 | 13.7 | -1.2 | -0.1 | 2.9 | . | .
O=C(NC(Cc1ccccc1)C(=O)O)/C(=C/c1ccc(Br)cc1)NC(=O)c1ccc(Br)o1 (centres undefined) | 41.2* | -0.6 | -0.2 | 4.7 | 1.0 | -2.0 | 38.0* | -19.1
CCOc1ccc(C(=O)C2CCN(C(=O)c3ccc([N+](=O)[O-])cc3)CC2)cc1 | -10.3 | 0.4 | -2.3 | -1.4 | -7.9 | 2.0 | . | .
CS(=O)(=O)N1N=C(c2ccco2)CC1c1ccccc1Cl (centres undefined) | 36.4* | 0.3 | -19.9 | 7.6 | -4.0 | 6.7 | -19.1 | -8.5
CC(=O)c1ccc(OC(=O)/C=C/c2ccccc2)cc1 | 38.6* | 9.2 | 0.2 | -3.6 | 7.2 | 5.0 | 1.8 | -1.7
Cc1c(C(=O)O)[nH]c2c1C(=O)CC(c1ccc(C(C)(C)C)cc1)C2 (centres undefined) | 49.1* | 18.0 | 4.7 | 24.9 | 13.6 | 3.4 | 29.5 | -25.5
COc1ccc(-c2noc(=O)n2Cc2ccccc2Cl)cc1 | -12.8 | 1.6 | 1.6 | -2.9 | -7.7 | -0.9 | . | .
COc1cccc(C(=O)N/N=C/c2ccc(OC)c(COc3ccccc3C(N)=O)c2)c1 | 43.2* | -11.9 | 7.0 | 3.0 | -13.4 | 1.8 | -11.8 | -41.5
CC(/C=C1\SC(=S)N(NC(=O)c2ccncc2)C1=O)=C\c1ccccc1 | 78.1* | 11.3 | 1.0 | 0.5 | 24.4 | 1.6 | 34.3 | 2.3
COc1cc2c(cc1NC(=O)C(c1ccccc1)c1ccccc1)CCCC2 | -5.0 | -2.9 | -7.7 | 2.5 | . | 16.7 | . | .
